According to PMC11190929 (ACS Omega, 2024):

Tests used:
[1] = molecular target: T1, MARK4 (Homo sapiens, UniProt Q96L34); assay: Fluorescence binding studies; details: for KSV: Stern-Volmer
T1 sequence (Q96L34 59-368): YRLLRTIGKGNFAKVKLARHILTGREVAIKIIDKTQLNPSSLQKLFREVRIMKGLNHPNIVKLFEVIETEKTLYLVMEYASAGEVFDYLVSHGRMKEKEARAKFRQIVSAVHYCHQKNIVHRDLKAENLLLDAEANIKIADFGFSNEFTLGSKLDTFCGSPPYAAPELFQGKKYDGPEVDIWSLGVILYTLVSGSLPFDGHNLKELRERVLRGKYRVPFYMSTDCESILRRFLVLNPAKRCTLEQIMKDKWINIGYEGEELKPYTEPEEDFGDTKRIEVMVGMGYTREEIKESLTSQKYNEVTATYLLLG
In short: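 Intrinsic fluorescence of recombinant MARK4 (4 μM) titrated with test compound at 0–15 μM. Excitation 280 nm, emission 300–400 nm, slit 10 nm, medium response. Quenching data fitted to the Stern–Volmer and modified Stern–Volmer equations to give binding constant Ka and number of binding sites n.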

[2] = molecular target: T1, MARK4; assay: ATPase enzyme inhibition assay; format: biochemical; details: for ATPase activity of MARK4: in the presence of compound
In short: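 MARK4 (residues 59–368), expressed in E. coli M15 and purified, at 6 μM with 20 μM ATP in 20 mM Tris pH 8.0. Incubated with test compound (0–120 μM) at 25 °C for 10–15 min. Phosphate detected with Biomol Green malachite-green reagent, absorbance 620 nm. IC50 computed with an online calculator.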

[3] = test system: C3A cells; assay: Annexin-V/PI staining; format: cell-based, human
In short: (§1)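 Cells were exposed to test compound or vehicle for 72 h, then trypsinized and washed 2–3 times in sterile PBS. They were stained with PI and Cy5-labelled annexin-V and analysed by flow cytometry. Positive cells were quantified from n = 3 biological replicates, with a t test against vehicle.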

[4] = test system: tau phosphorylation in SH-SY5Y cells; assay: Tau-phosphorylation assay; format: cell-based, human; details: compound at its enzyme IC50 concentration, 24 h
In short: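 SH-SY5Y neuroblastoma cells kept in 1:1 Eagle's MEM/F12 and plated in six-well plates, then incubated with test compound for 24 h. Cells were trypsinized, fixed and rinsed, then labelled with an anti-phospho-tau primary and an Alexa-647 conjugated secondary antibody. After washing and resuspension in FACS buffer, cells were analysed by flow cytometry.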

[5] = test system: SNU-475 cells; assay: Transwell cell migration assay, SNU-475; format: cell-based, human; details: SNU-475, 1/2 IC50, 24 h, vs vehicle control
In short: (§2)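 Serum-starved cells treated with test compound or vehicle for 24 h, then 50 × 10^3 cells/well placed in serum-free medium in the upper Boyden chamber (8.0 μm PET membrane). Lower chamber held complete medium with 10% FBS. Next day, non-migrated cells were swabbed off. Migrated cells were methanol-fixed, stained with 0.4% crystal violet in 25% methanol, and counted in 4–5 random fields.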

[6] = test system: HEK293 cells; assay: Cytotoxicity on noncancerous HEK293 cells; format: cell-based, human; details: up to 200 μM
In short: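 HEK293 cells in RPMI 1640 medium, seeded at 2000–3000 cells/well and allowed to grow overnight. Exposed to test compound over 0–200 μM for 48–72 h. Resazurin-based PrestoBlue HS reagent applied about 45 min, fluorescence measured at excitation 560/emission 590 nm. Viability expressed as percent of vehicle control across doses.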

[7] = test system: SNU-475 cells; assay: Annexin-V/PI staining; format: cell-based, human; details: SNU-475, annexin-V/PI
In short: as §1

[8] = test system: SNU-475 cells; assay: Cell viability; format: cell-based; details: Homo sapiens, SNU-475, 72 h, read-out: IC50 (cell viability)
In short: (§3)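 Cells grown in Eagle's MEM with 10% FBS and 1% penicillin/streptomycin, seeded at 2000–3000 cells/well and left overnight. Treated with test compound 0–200 μM for 48–72 h. PrestoBlue HS (resazurin) added for about 45 min, fluorescence read at 560/590 nm. Percent viability relative to vehicle control plotted against dose.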

[9] = test system: C3A cells; assay: Transwell cell migration assay, C3A; format: cell-based, human; details: 1/2 IC50, 24 h, vs vehicle control
In short: as §2

[10] = test system: C3A cells; assay: Cell viability; format: cell-based; details: Homo sapiens, 72 h, read-out: IC50 (cell viability)
In short: as §3

[11] = fluorescence quenching, modified Stern-Volmer

Row | Molecule | Kd [1] | KSV ([1]; fluorescence quenching) | n (number of binding sites) [1, 11] | ATPase activity of MARK4 [2] | further results
1 | COc1cc(C(=O)N/N=C2\C(=O)Nc3ccc(Br)cc32)ccc1O [VI-7, (Z)-N′-(5-Bromo-2-oxoindolin-3-ylidene)-4-hydroxy-3-methoxybenzohydrazide] | 3010 nM | 1.7 × 10^5 M^–1 | 1.067 |  | 
2 | COc1cc(C(=O)N/N=C2\C(=O)Nc3cc(F)ccc32)ccc1O [VI-14, (Z)-N′-(6-Fluoro-2-oxoindolin-3-ylidene)-4-hydroxy-3-methoxybenzohydrazide] | 735 nM | 1.8 × 10^5 M^–1 | 1.199 |  | 
3 | COc1ccc2c(c1)/C(=N/NC(=O)c1ccc(O)c(OC)c1)C(=O)N2 [VI-3, (Z)-4-Hydroxy-3-methoxy-N′-(5-methoxy-2-oxoindolin-3-ylidene)benzohydrazide] | 44.4 nM | 3.8 × 10^5 M^–1 | 1.367 | decreased considerably | 
4 | COc1cc(C(=O)N/N=C2\C(=O)Nc3cc(Cl)ccc32)ccc1O [VI-4, (Z)-N′-(6-Chloro-2-oxoindolin-3-ylidene)-4-hydroxy-3-methoxybenzohydrazide] | 1120 nM | 1.8 × 10^5 M^–1 | 1.141 |  | 
5 | COc1cc(C(=O)N/N=C2\C(=O)Nc3ccc(C)cc32)ccc1O [VI-2, (Z)-4-Hydroxy-3-methoxy-N′-(5-methyl-2-oxoindolin-3-ylidene)benzohydrazide] | 725 nM | 3.7 × 10^5 M^–1 | 1.145 | decreased considerably | 
6 | COc1cc(C(=O)N/N=C2\C(=O)Nc3ccccc32)ccc1O [VI-1, (Z)-4-Hydroxy-3-methoxy-N′-(2-oxoindolin-3-ylidene)benzohydrazide] | 179 nM | 3.9 × 10^5 M^–1 | 1.241 |  | 
7 | COc1cc(C(=O)N/N=C2\C(=O)Nc3c(Cl)cccc32)ccc1O [VI-9, (Z)-N′-(7-Chloro-2-oxoindolin-3-ylidene)-4-hydroxy-3-methoxybenzohydrazide] | 6760 nM | 1.0 × 10^5 M^–1 | 1.047 | decreased considerably | Apoptosis induction [3]: strongly promote early apoptosis; Tau phosphorylation [4]: decreased the tau phosphorylation; Cell migration [5]: significantly decreased the migration; Cytotoxicity on noncancerous HEK293 cells [6]: did not exhibit cytotoxicity; Apoptosis induction [7]: strongly promote early apoptosis; IC50 [8]: 4.35 µM; IC50 [2]: 7.16 µM; Cell migration [9]: significantly decreased the migration; IC50 [10]: 6.96 µM
8 | COc1ccc2c(c1)NC(=O)/C2=N\NC(=O)c1ccc(O)c(OC)c1 [VI-13, (Z)-4-Hydroxy-3-methoxy-N′-(6-methoxy-2-oxoindolin-3-ylidene)benzohydrazide] | 37.5 nM | 0.8 × 10^5 M^–1 | 1.517 |  | 
9 | (Z)-N′-(6-Fluoro-2-oxoindolin-3-ylidene)-4-hydroxy-3-methoxybenzohydrazide [VI-11] |  | 1.4 × 10^5 M^–1 | 1.015 |  | Ka (binding constant) ([1]; fluorescence quenching, modified Stern-Volmer, excitation 280 nm): 1.56 × 10^5 M^–1
10 | COc1cc(C(=O)N/N=C2\C(=O)Nc3c(C)cc(C)cc32)ccc1O [VI-5, (Z)-N′-(5,7-Dimethyl-2-oxoindolin-3-ylidene)-4-hydroxy-3-methoxybenzohydrazide] | 40000 nM | 1.0 × 10^5 M^–1 | 0.8404 | decreased considerably | 
11 | COc1cc(C(=O)N/N=C2\C(=O)Nc3cc(Cl)c(F)cc32)ccc1O [VI-10, (Z)-N′-(6-Chloro-5-fluoro-2-oxoindolin-3-ylidene)-4-hydroxy-3-methoxybenzohydrazide] | 12700 nM | 0.8 × 10^5 M^–1 | 1.006 |  | 
12 | COc1cc(C(=O)N/N=C2\C(=O)Nc3ccc(Cl)cc32)ccc1O [VI-6, (Z)-N′-(5-Chloro-2-oxoindolin-3-ylidene)-4-hydroxy-3-methoxybenzohydrazide] | 1570 nM | 1.4 × 10^5 M^–1 | 1.135 |  | 
13 | COc1cc(C(=O)N/N=C2\C(=O)Nc3c2cccc3[N+](=O)[O-])ccc1O [VI-8, (Z)-4-Hydroxy-3-methoxy-N′-(7-nitro-2-oxoindolin-3-ylidene)benzohydrazide] | 76300 nM | 0.6 × 10^5 M^–1 | 0.8606 |  | 
